Assay [1] in a line: Binding affinity to DNA (unknown origin) at 0.0625 to 0.5 mM by ethidium bromide dye based agarose gel electrophoresis method.
Assay [2] deals with HCT-116. Put plainly: Induction of apoptosis in human HCT116 cells assessed as necrotic cells level at 3 uM incubated for 24 hrs by 7-AAD and annexin V staining-based flow cytometry (reference value: 0.7%). The format is functional.
The subject of assay [3] is HCT-116. Put plainly: Induction of apoptosis in human HCT116 cells assessed as late apoptotic cells level at 0.75 uM incubated for 24 hrs by 7-AAD and annexin V staining-based flow cytometry (reference value: 3.1%). The format is functional. In general terms: In flow cytometry, cells or beads pass a laser one at a time.
Assay [4] relates to HCT-116. Put plainly: Induction of apoptosis in human HCT116 cells assessed as early apoptotic cells level at 0.75 uM incubated for 24 hrs by 7-AAD and annexin V staining-based flow cytometry (reference value: 4%). The assay is classed as functional.
For assay [5], the system named is HCT-116. Briefly: Induction of apoptosis in human HCT116 cells assessed as late apoptotic cells level at 3 uM incubated for 24 hrs by 7-AAD and annexin V staining-based flow cytometry (reference value: 3.1%). The assay is classed as functional.
Assay [6] concerns HCT-116. Briefly: Induction of apoptosis in human HCT116 cells assessed as necrotic cells level at 0.75 uM incubated for 24 hrs by 7-AAD and annexin V staining-based flow cytometry (reference value: 0.7%). The assay is classed as functional.
Assay [7] addresses DNA (cytosine-5)-methyltransferase 1 (Mus musculus) (UniProt P13864). Briefly: (§1) Binding affinity to N-terminal His6-tagged mouse DNMT1 (731 to 1602 residues) expressed in Escherichia coli BL21 (DE3) by SPR assay. A digest of the protocol:
(§2)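 Measured by SPR at 25°C. Purified mouse DNMT1 was amine-coupled to a CM5 chip in 10 mM sodium acetate pH 5.0 and equilibrated overnight in HBS-EP (10 mM HEPES pH 7.4, 150 mM NaCl, 3 mM EDTA, 0.05% P20, 0.1% DMSO). Serially diluted compounds were injected with 120 s contact and 120 s dissociation, and KD was derived by the instrument evaluation software.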

Assay [8] deals with T1, DNA (cytosine-5)-methyltransferase 1 (Mus musculus, UniProt P13864). The assay is described as §1. In short, it runs like this: as §2
T1 sequence (P13864 whole entry): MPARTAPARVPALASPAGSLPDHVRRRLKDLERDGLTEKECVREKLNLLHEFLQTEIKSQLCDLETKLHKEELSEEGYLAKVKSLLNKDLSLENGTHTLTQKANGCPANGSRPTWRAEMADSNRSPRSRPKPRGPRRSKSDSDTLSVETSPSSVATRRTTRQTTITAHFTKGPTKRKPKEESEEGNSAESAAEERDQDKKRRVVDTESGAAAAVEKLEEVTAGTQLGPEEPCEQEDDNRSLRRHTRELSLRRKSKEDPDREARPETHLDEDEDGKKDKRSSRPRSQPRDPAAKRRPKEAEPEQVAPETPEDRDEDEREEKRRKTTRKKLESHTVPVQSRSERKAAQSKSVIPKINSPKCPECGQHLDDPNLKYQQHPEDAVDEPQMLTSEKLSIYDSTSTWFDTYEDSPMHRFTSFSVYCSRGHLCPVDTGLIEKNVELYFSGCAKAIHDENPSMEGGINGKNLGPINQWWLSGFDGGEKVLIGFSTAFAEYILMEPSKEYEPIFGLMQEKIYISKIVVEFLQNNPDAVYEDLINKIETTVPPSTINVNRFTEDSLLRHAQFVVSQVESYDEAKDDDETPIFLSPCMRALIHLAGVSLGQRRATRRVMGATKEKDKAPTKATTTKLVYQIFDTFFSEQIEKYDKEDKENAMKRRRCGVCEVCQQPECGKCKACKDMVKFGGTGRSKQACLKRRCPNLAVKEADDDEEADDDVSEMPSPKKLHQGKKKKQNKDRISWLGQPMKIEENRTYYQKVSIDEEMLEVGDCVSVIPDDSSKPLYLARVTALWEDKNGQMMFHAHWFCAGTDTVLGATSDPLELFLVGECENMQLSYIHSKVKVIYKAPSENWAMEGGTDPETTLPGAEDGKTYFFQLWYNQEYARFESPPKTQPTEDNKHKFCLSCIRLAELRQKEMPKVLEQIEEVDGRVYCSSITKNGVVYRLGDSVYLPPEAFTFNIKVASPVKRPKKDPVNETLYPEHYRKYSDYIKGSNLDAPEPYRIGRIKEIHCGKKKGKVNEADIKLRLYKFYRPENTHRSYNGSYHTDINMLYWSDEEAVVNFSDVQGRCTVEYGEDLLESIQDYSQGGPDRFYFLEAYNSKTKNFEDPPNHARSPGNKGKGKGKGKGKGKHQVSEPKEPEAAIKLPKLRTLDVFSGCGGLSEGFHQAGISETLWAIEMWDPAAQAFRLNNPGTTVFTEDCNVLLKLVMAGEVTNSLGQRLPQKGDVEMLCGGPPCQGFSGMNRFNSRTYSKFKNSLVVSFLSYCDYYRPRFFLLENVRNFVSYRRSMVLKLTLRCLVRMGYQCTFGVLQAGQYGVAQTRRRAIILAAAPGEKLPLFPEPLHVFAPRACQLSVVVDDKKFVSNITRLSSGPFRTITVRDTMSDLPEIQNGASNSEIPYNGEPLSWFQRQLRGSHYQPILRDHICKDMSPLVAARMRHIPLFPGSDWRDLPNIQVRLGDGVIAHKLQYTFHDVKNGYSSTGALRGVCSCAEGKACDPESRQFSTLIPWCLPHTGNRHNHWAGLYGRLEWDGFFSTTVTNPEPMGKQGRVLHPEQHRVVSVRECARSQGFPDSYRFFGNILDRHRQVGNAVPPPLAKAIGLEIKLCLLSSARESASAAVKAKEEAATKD
Assay [9] deals with HCT-116. Put plainly: Induction of apoptosis in human HCT116 cells assessed as late apoptotic cells level at 1.5 uM incubated for 24 hrs by 7-AAD and annexin V staining-based flow cytometry (reference value: 3.1%). The assay is classed as functional.
Assay [10] has as its system HCT-116. Briefly: Induction of apoptosis in human HCT116 cells incubated for 24 hrs by 7-AAD and annexin V staining-based flow cytometry. The format is functional, cell-based.
The subject of assay [11] is HCT-116. Put plainly: Induction of apoptosis in human HCT116 cells assessed as early apoptotic cells level at 3 uM incubated for 24 hrs by 7-AAD and annexin V staining-based flow cytometry (reference value: 4%). The assay is classed as functional.
The subject of assay [12] is HCT-116. Put plainly: Induction of apoptosis in human HCT116 cells assessed as necrotic cells level at 1.5 uM incubated for 24 hrs by 7-AAD and annexin V staining-based flow cytometry (reference value: 0.7%). The format is functional.
Assay [13] concerns the target T1, DNA (cytosine-5)-methyltransferase 1. Put plainly: Inhibition of N-terminal His6-tagged mouse DNMT1 (731 to 1602 residues) expressed in Escherichia coli BL21 (DE3) incubated for 15 mins before addition of [3H]-SAM and poly(dI-dC).poly(dI-dC) by liquid scintillation counting based radioactive methylation assay. In short, it runs like this: (§3)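 Enzyme was preincubated with compound for 15 min at room temperature, then reacted for 60 min at 37°C. Products were filter-captured, washed and counted by scintillation. IC50 came from a nonlinear dose-response fit; single-point tests used 50 µM.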

Assay [14] relates to HCT-116. Briefly: Induction of apoptosis in human HCT116 cells assessed as viable cells at 3 uM incubated for 24 hrs by 7-AAD and annexin V staining-based flow cytometry (reference value: 92.2%). The assay is classed as functional. Particulars: HCT-116, 24 h, read-out: Activity.
In assay [15] the target is DNA (cytosine-5)-methyltransferase 1 (Mus musculus) (UniProt P13864). Briefly: Inhibition of N-terminal His6-tagged mouse DNMT1 (731 to 1602 residues) expressed in Escherichia coli BL21 (DE3) at 50 uM incubated for 15 mins before addition of [3H]-SAM and poly(dI-dC).poly(dI-dC) by liquid scintillation counting based radioactive methylation assay. In short, it runs like this:
as §3

The test system of assay [16] is HCT-116. Briefly: Induction of apoptosis in human HCT116 cells assessed as viable cells at 0.75 uM incubated for 24 hrs by 7-AAD and annexin V staining-based flow cytometry (reference value: 92.2%). The assay is classed as functional. Particulars: HCT-116, 24 h, read-out: Activity.
Assay [17] relates to HCT-116. Briefly: Induction of apoptosis in human HCT116 cells assessed as early apoptotic cells level at 1.5 uM incubated for 24 hrs by 7-AAD and annexin V staining-based flow cytometry (reference value: 4%). The format is functional.
In assay [18] the test system is HCT-116. Put plainly: Induction of apoptosis in human HCT116 cells assessed as viable cells at 1.5 uM incubated for 24 hrs by 7-AAD and annexin V staining-based flow cytometry (reference value: 92.2%). The assay is classed as functional. Particulars: HCT-116, 24 h, read-out: Activity.

Calls of active or inactive are those of the source. The rule behind the calls is not given here.

Chain of DNA (cytosine-5)-methyltransferase 1 (Mus musculus) (P13864 whole entry, the tested form may be a part): as the sequence (P13864 whole entry) above

Regarding `CC(C)NCC(O)COC(Cn1c2ccccc2c2ccccc21)Cn1c2ccccc2c2ccccc21` (racemic), the outcome in [1] was inactive. The Activity was 2.6% in the assay on HCT-116 [2]; 4% in the assay on HCT-116 [3]; 4.6% in the assay with HCT-116 [4]; 27.2% with HCT-116 [5]; 0.3% in the assay with HCT-116 [6]; “Dose-dependent effect” in assay [7]. Also, the Activity with HCT-116 [9] is 10.8%; in the assay with HCT-116 [10], “Dose-dependent effect”; in the assay on HCT-116 [11] it was 42.7%; with HCT-116 [12], 0.7%; in the assay on HCT-116 [17] it was 12.5%. Moreover, the Kd (commonly the concentration at which binding is half-saturated) in assay [8] turned out to be 0.91 µM. Also, the IC50 (commonly the concentration that gives 50% inhibition) in assay [13] amounted to 1.7 µM. Moreover, the viability at 3 µM in the assay on HCT-116 [14] is 27.5%. In assay [15], the inhibition (commonly the relative decrease from the control value, in per cent) was 102%. In addition, in the assay with HCT-116 [16], the viability at 0.75 µM came to 91.1%. Further, the viability at 1.5 µM in the assay with HCT-116 [18] amounted to 76%.
